From ChEMBL document CHEMBL1152990, “The mechanism of action of beta-D-2'-deoxy-2'-fluoro-2'-C-methylcytidine involves a second metabolic pathway leading to beta-D-2'-deoxy-2'-fluoro-2'-C-methyluridine 5'-triphosphate, a potent inhibitor of the hepatitis C virus RNA-dependent RNA polymerase” (Antimicrob Agents Chemother, 2008)
Calls of active or inactive are those of the source. The calls are words filed in the database; no cut-off is given here.

Key:
Huh-7 [1] = test: Ratio of Kcat to Km for cloned NDPK in human HuH7 cells assessed as formation of […] triphosphate by spectrophotometry; format: cell-based
Huh-7 [2] = test: Ratio of Kcat to Km for cloned NDPK in human HuH7 cells assessed as formation of uridine triphosphate by spectrophotometry; format: cell-based
Method in brief: (§1)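 Recombinant human kinase read out by PK/LDH coupling, following NADH oxidation at 340 nm. Rates were measured over varied substrate levels and fitted for steady-state parameters.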

Huh-7 [3] = test: Activity of cloned NDPK in human HuH7 cells assessed as formation of uridine triphosphate by spectrophotometry; format: cell-based; method in brief: as §1
[4] = tested on: RNA-directed RNA polymerase (Hepacivirus hominis), O39930 [S282T]; test: Ratio of Ki to Km for HCV NS5B polymerase S282T mutant
Method in brief: (§2)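 Recombinant HCV NS5B S282T (21-aa C-terminally truncated, E. coli-expressed, metal-affinity purified) in a de novo steady-state RNA synthesis assay on an unprimed minus-IRES RNA template. Run at 27°C in 50 mM HEPES pH 7.5 with 5 mM MgCl2 and 2 mM DTT. For the CTP analog, UTP/GTP/ATP were fixed at 10/100/100 μM while 32P-CTP and the inhibitor were varied. For the UTP analog, CTP/ATP/GTP were fixed at 10/100/100 μM while 32P-UTP and the inhibitor were varied.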

Hepacivirus hominis [5] = test: Fold resistance, ratio of Ki/Km for HCV NS5B polymerase S282T mutant to Ki/Km for wild type HCV NS5B polymerase
Method in brief: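 Ki and Km were measured for wild-type and S282T NS5B (C-terminal Δ21) by steady-state de novo RNA synthesis. Conditions were an unprimed minus-IRES template, 27°C, 50 mM HEPES pH 7.5, 5 mM MgCl2, 2 mM DTT, and varied 32P-labelled natural NTP with varied inhibitor. Fold resistance = (Ki/Km mutant)/(Ki/Km wild type).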

Hepacivirus hominis [6] = test: Ratio of Ki to Km for wild type HCV NS5B polymerase
Method in brief: (§3)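 De novo RNA synthesis by NS5B lacking 21 C-terminal residues, in 50 mM HEPES pH 7.5 with 5 mM MgCl2 and 2 mM DTT at 27°C. Template was unprimed minus-IRES RNA, 2.8 μg each of enzyme and template. CTP 10 μM, ATP and GTP 100 μM; 32P-UTP and inhibitor were varied. Aliquots were quenched with EDTA/NaCl/citrate.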

[7] = tested on: C[C@@]1(F)[C@H](O)[C@@H](CO)O[C@H]1n1ccc(N)nc1=O; test: Ratio of Kcat to Km for cloned 2'-deoxycytidine kinase in human HepG2 cells assessed as formation of formation of […] monophosphate by spectrophotometry; format: cell-based
Hepatitis C virus [8] = test: Antiviral activity against HCV harboring NS5B polymerase S282T mutation infected in human HuH7 cells assessed as inhibition of viral RNA replication after 4 days by replicon assay in absence of DCTD inhibitor zedularine; format: functional; conditions: Hepacivirus hominis; Huh-7
Method in brief: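 Huh-7 clone A subgenomic replicon cells carrying NS5B S282T (selected by serial passage with 2′-C-methyladenosine) were seeded at 1,500 cells/well without G418. Threefold compound dilutions were added alone or with 100 μM zebularine, followed by 4 days at 37°C, 5% CO2. Replicon RNA was quantified by single-step multiplex RT-PCR, and activity was taken as ΔCT versus the no-drug control to give EC90.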

Hepatitis C virus [9] = test: Antiviral activity against wild type HCV infected in human HuH7 cells assessed as inhibition of viral RNA replication after 4 days by replicon assay in absence of DCTD inhibitor zedularine; format: functional; conditions: Hepacivirus hominis; Huh-7
Method in brief: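 Clone A Huh-7 replicon cells at 1,500 cells/well, without G418. Threefold serial compound dilutions were given with or without 100 μM zebularine, for 4 days at 37°C in 5% CO2. Replicon RNA was quantified by single-step multiplex RT-PCR, and activity was taken as ΔCT relative to the no-drug control.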

[10] = target: Creatine kinase M-type (Homo sapiens) (UniProt P06732); test: Activity of human creatine kinase isoform MM assessed as formation of RO2433 triphosphate at 200 uM
Chain of Creatine kinase M-type (Homo sapiens) (P06732 whole entry, canonical isoform): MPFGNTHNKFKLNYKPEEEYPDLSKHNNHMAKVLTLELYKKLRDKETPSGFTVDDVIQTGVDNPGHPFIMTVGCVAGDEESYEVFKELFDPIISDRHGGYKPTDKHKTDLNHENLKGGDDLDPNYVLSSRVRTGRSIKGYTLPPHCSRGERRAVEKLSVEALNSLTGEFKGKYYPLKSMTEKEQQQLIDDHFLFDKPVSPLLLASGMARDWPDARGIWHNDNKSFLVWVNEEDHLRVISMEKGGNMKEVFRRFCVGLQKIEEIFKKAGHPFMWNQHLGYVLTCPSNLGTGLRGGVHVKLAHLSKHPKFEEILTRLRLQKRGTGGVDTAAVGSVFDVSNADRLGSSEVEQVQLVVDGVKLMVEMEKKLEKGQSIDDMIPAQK

[11] = target: Creatine kinase B-type (Homo sapiens) (UniProt P12277); test: Activity of human creatine kinase isoform BB assessed as formation of RO2433 triphosphate at 200 uM
Chain of Creatine kinase B-type (Homo sapiens) (P12277 whole entry, canonical isoform): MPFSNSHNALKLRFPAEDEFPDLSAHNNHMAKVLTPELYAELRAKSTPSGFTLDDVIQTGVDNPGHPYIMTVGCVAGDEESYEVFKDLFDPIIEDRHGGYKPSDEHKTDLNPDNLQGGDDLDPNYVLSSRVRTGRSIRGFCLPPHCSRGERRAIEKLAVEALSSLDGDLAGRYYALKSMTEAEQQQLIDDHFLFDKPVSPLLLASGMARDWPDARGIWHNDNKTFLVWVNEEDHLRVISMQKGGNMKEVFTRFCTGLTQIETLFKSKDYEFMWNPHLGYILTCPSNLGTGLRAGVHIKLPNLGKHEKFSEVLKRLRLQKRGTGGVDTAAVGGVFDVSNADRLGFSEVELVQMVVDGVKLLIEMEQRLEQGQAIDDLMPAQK

[12] = target: T1, Phosphoglycerate kinase (Saccharomyces cerevisiae S288c) (UniProt P00560); test: Activity of yeast 3-phosphoglycerate kinase assessed as formation of RO2433 triphosphate at 200 uM
T1 sequence (whole entry): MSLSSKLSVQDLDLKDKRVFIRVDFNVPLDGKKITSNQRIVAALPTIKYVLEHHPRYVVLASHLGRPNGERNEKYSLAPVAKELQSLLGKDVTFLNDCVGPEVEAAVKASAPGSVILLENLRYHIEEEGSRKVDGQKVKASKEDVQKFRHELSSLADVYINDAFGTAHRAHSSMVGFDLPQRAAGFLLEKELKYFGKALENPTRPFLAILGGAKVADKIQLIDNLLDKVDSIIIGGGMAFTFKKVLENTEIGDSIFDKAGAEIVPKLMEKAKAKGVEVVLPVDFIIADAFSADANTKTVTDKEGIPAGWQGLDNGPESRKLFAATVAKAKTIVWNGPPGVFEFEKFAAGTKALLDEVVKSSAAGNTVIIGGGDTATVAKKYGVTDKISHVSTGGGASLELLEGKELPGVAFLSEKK

Homo sapiens = species: Homo sapiens; test: Activity of human creatine kinase isoform MB assessed as formation of RO2433 triphosphate at 200 uM
Huh-7 [13] = test: Ratio of Kcat to Km for cloned NDPK in human HuH7 cells assessed as formation of RO2433 triphosphate by spectrophotometry; format: cell-based; method in brief: as §1
[14] = target: T2, Thymidine kinase 2, mitochondrial (Homo sapiens) (UniProt O00142); test: Activity of thymidine kinase 2 up to 1 mM
T2 sequence (whole entry): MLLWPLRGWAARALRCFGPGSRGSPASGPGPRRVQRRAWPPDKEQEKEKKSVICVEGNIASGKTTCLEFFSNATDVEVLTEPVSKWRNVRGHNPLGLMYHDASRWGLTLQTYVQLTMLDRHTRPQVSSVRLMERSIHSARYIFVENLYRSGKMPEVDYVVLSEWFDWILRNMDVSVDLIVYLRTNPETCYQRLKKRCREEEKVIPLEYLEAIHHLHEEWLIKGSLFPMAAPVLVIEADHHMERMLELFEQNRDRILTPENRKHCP

[15] = target: Deoxycytidine kinase (Homo sapiens) (UniProt P27707); test: Activity of cloned deoxycytidine kinase in human HepG2 cells up to 1 mM; format: cell-based
Chain of Deoxycytidine kinase (Homo sapiens) (P27707 whole entry, looked up): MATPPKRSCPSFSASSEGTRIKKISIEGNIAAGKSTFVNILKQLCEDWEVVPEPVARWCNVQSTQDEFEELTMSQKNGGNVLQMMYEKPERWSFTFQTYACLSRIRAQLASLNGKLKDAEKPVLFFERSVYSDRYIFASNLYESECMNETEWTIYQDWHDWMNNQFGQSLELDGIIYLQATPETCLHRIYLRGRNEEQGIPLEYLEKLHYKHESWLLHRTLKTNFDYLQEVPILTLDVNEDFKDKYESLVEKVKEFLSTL

[16] = target: T3, Thymidine kinase, cytosolic (Homo sapiens) (UniProt P04183); test: Activity of thymidine kinase 1 up to 1 mM
T3 sequence (whole entry): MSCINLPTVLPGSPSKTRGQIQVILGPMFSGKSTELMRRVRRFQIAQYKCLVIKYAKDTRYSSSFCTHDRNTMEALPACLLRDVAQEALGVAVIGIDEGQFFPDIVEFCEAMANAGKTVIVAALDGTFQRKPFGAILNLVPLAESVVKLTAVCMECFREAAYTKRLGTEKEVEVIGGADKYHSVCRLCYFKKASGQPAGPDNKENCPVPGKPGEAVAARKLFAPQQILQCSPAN

[17] = target: T4, Uridine-cytidine kinase 1 (Homo sapiens) (UniProt Q9HA47); test: Activity of cloned uridine-cytidine kinase 1 in human HuH7 cells up to 1 mM; format: cell-based; conditions: Huh-7
T4 sequence (whole entry): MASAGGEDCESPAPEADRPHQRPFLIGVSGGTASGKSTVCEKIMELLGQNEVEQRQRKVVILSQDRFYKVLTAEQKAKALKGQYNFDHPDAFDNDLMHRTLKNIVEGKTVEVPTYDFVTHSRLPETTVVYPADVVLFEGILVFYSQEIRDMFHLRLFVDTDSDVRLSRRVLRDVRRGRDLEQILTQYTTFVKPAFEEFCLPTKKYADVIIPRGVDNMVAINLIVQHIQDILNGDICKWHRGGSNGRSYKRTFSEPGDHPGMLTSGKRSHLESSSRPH

[18] = tested on: C[C@@]1(F)[C@H](O)[C@@H](COP(=O)(O)OP(=O)(O)OP(=O)(O)O)O[C@H]1n1ccc(=O)[nH]c1=O; test: (§4) Activity of HCV NS5B polymerase S282T mutant; conditions: Hepacivirus hominis; method in brief: as §2
[19] = tested on: C[C@@]1(F)[C@H](O)[C@@H](COP(=O)(O)OP(=O)(O)OP(=O)(O)O)O[C@H]1n1ccc(N)nc1=O; test: as §4; conditions: Hepacivirus hominis; method in brief: as §2
Hepacivirus hominis [20] = test: Activity of wild type HCV NS5B polymerase; method in brief: as §3

Chain of Deoxycytidine kinase (Homo sapiens), P27707 (P27707 whole entry): as the sequence (P27707 whole entry, looked up) above

`C[C@@]1(F)[C@H](O)[C@@H](COP(=O)(O)OP(=O)(O)O)O[C@H]1n1ccc(N)nc1=O` gave a kcat/Km (Huh-7 [1]) of 15000 M⁻¹ s⁻¹.
With `O=c1ccn([C@@H]2O[C@H](COP(=O)(O)OP(=O)(O)O)[C@@H](O)[C@H]2O)c(=O)[nH]1` the kcat/Km (Huh-7 [2]) was 930000 M⁻¹ s⁻¹, the Km (Huh-7 [3]) was 156 µM and the kcat (Huh-7 [3]) was 145 s⁻¹.
With `C[C@@]1(F)[C@H](O)[C@@H](COP(=O)(O)OP(=O)(O)OP(=O)(O)O)O[C@H]1n1ccc(=O)[nH]c1=O` the Ki/Km [4] was 147, the Ratio (Hepacivirus hominis [5]) was 23.7 and the Ki/Km (Hepacivirus hominis [6]) was 6.2.
“Deoxycytidine kinase (Homo sapiens), P27707” was tested, and the kcat/Km [7] was 1.9 ×10⁻⁴ /µM/s.
`C[C@@]1(F)[C@H](O)[C@@H](COP(=O)(O)O)O[C@H]1n1ccc(=O)[nH]c1=O` was tested, and the Activity (Hepatitis C virus [8]) was “Active” and the Activity (Hepatitis C virus [9]) was “Active”.
In the case of `C[C@@]1(F)[C@H](O)[C@@H](COP(=O)(O)OP(=O)(O)O)O[C@H]1n1ccc(=O)[nH]c1=O`, the Activity [10] is reported as “inactive”, the Activity [11] is reported as “inactive” and the Activity [12] is reported as “inactive”. The Activity (Homo sapiens) was “inactive” and the kcat/Km (Huh-7 [13]) was 46000 M⁻¹ s⁻¹.
For `C[C@@]1(F)[C@H](O)[C@@H](CO)O[C@H]1n1ccc(=O)[nH]c1=O`, the Activity [14] was “inactive”, the Activity [15] was “inactive” and the Activity [16] was “inactive”. For the same compound, the Activity [17] was “inactive”.
“RNA-directed RNA polymerase (Hepacivirus hominis), O39930 S282T” gave a Km [18] of 0.15 µM and a Km [19] of 0.052 µM.
For `C[C@@]1(F)[C@H](O)[C@@H](COP(=O)(O)OP(=O)(O)OP(=O)(O)O)O[C@H]1n1ccc(N)nc1=O`, the Ki/Km [4] was 6, the Ratio (Hepacivirus hominis [5]) was 7.5 and the Km (Hepacivirus hominis [20]) was 0.074 µM. The Ki/Km (Hepacivirus hominis [6]) was 0.8.
